The text below walks through data of publication PMC7610887 (Journal of psychopharmacology (Oxford, England), 2019).

Series [1] concerns pregnane X receptor. The experiment in a line: Pregnane X receptor activation. As to conditions: linked to a potential for drug-drug interactions.
Series [2] concerns Male Wistar rats. Put plainly: Passive avoidance, scopolamine-induced deficit. The series is classed as in vivo, rat.
The subject of series [3] is dog. Put plainly: 4-week GLP safety assessment study, dog. The series is classed as in vivo.
For series [4], the system named is anaesthetised rats. The experiment in a line: In vivo electrophysiology, dentate gyrus population spike. The arrangement: species or system rat. The conditions noted are these: 10 mg/kg i.v.; vehicle 70%.
Assay in series [5]: as above
The arrangement: species or system rat. The conditions noted are these: male, Lister hooded, rat, brain, iv.

Series [6] relates to Heteromeric hGluN1A/GluN2B NMDARs. Put plainly: Ca2+ flux assay or whole-cell patch clamp, NMDAR. The class given is cell-based, human. As to conditions: Ca2+ flux assay or whole-cell patch clamp (data not shown). Summed up: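 HEK-293 cells were transduced with hGluN1A and hGluN2B BacMam vectors in the presence of 500 μM ketamine, then plated on poly-D-lysine, still with 500 μM ketamine, for 24 h. In the Ca2+ flux format, cells were loaded with Fluo-4AM (2 μM final) for 60 min, washed, then given test compound (1:3 serial dilution) plus glutamate (100 μM final), with FLIPR fluorescence read-out.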

The target of series [7] is hGluA2 AMPARs (Homo sapiens, UniProt P42262). Put plainly: Recombinant receptor whole-cell electrophysiology. As to conditions: 1 mM glutamate. The series is classed as cell-based. Summed up:
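HEK cells stably expressing hGluA2 were plated on poly-D-lysine coverslips and used 1-2 days later. Perforated-patch whole-cell recording at -60 mV used 2-5 MΩ pipettes, NaCl/HEPES external solution (pH 7.35) and CsCl/EGTA internal solution (pH 7.3). Glutamate (1 mM) was applied by fast perfusion for 2 s every 30 s, with or without test compound. Responses were related to the current from 1 mM glutamate alone.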

Series [8] concerns rats. Put plainly: Novel object recognition. As to conditions: p.o.
Series [9] can be described thus: Novel object recognition. The conditions noted are these: rat, in vivo, 0.1 mg/kg, 0.1 mg/kg p.o. sub-chronic.
Series [10] concerns the target hGluA2i AMPAR (Homo sapiens, UniProt P42262). The experiment in a line: Intracellular Ca2+ influx assay. The series is classed as cell-based. The gist of the method: (§1)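 AMPA receptor flip isoforms expressed in HEK-293 cells: hGluA1i, hGluA3i, hGluA4i and rat GluA2i by lipofectamine transient transfection, and hGluA2i stably. All were Q-unedited in TM2. Cells were seeded on poly-D-lysine 2 days before assay and loaded with Fluo-4AM (2 μM final) for 60 min in the dark in HEPES buffer, pH 7.3. Test compound (1:3 serial dilution) was added with glutamate (100 μM final), and FLIPR fluorescence was read. Maximum response was scaled to LY404187 run on each plate.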

The subject of series [11] is Human GluK2 receptors. Put plainly: Ca2+ flux assay or whole-cell patch clamp, GluK2. The series is classed as cell-based. The conditions noted are these: Ca2+ flux assay or whole-cell patch clamp (data not shown). The gist of the method:
(§2)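 Kainate receptors in HEK cells: hGluK1 (Q-unedited) by lipofectamine transient transfection, hGluK2 stably expressed. Cells were seeded 24 h before assay. In the Ca2+ flux format, cells were loaded with Fluo-4AM (2 μM final) for 60 min in the dark, washed, then given test compound (1:3 serial dilution) plus glutamate (100 μM final), with FLIPR fluorescence read-out.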
A general note: Calcium flux is commonly read through the fluorescence of an indicator in the cells.

Series [12] concerns the target Homomeric human GluA1 flip isoform (hGluA1i) (Homo sapiens, UniProt P42261). The experiment in a line: Intracellular Ca2+ influx assay. The series is classed as cell-based. The conditions noted are these: relative to positive control LY404187. The gist of the method:
as §1

Series [13] deals with hGluA3i AMPAR (Homo sapiens, UniProt P42263). The experiment in a line: Intracellular Ca2+ influx assay. The class given is cell-based. The gist of the method:
as §1

The target in series [14] is hGluA4i AMPAR (Homo sapiens, UniProt P48058). Put plainly: Intracellular Ca2+ influx assay. The series is classed as cell-based. Summed up:
as §1

Series [15] deals with native neuronal AMPARs in rat cultured hippocampal neurons. The experiment in a line: Native receptor electrophysiology in cultured hippocampal neurons. The class given is cell-based. The gist of the method: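 Hippocampi from embryonic rats were trypsinised (0.05%, 30 min, 37 °C), dissociated and grown in Neurobasal/B27 for 5-13 days. Whole-cell voltage clamp was held at -70 mV, with AMPA (30 μM) applied for 2 s every 30 s by fast perfusion, with test compound at 1 nM-10 μM. Charge transfer, desensitisation and deactivation were compared with AMPA alone by paired t-test.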

Series [16] has as its system rat. Put plainly: 4-week GLP safety assessment study, rat. The class given is in vivo.
A short description of series [17]: 4-week GLP safety assessment study, rat. The series is classed as in vivo. The conditions noted are these: rat, plasma, po, 800 mg/kg.
Series [18] has as its system rat. The experiment in a line: 7-day dose-range finding study, rat. As to conditions: doses of up to 1,600 mg/kg, 7-day. The class given is in vivo.
Series [19] can be described thus: 7-day dose-range finding study, rat. The class given is in vivo. As to conditions: rat, plasma, po, 1600 mg/kg.
Series [20] is described as follows: Solubility. The class given is physicochemical.
The test system of series [21] is dog. The experiment in a line: 7-day dose-range finding study, dog. The class given is in vivo. The conditions noted are these: doses of up to 1,000 mg/kg.
Series [22] deals with rat GluA2i AMPAR (Rattus norvegicus, UniProt P19491). The experiment in a line: Intracellular Ca2+ influx assay. The series is classed as cell-based. Summed up: as §1
rat GluA2i AMPAR, sequence (P19491 22-883 isoform P19491-2 limits assumed): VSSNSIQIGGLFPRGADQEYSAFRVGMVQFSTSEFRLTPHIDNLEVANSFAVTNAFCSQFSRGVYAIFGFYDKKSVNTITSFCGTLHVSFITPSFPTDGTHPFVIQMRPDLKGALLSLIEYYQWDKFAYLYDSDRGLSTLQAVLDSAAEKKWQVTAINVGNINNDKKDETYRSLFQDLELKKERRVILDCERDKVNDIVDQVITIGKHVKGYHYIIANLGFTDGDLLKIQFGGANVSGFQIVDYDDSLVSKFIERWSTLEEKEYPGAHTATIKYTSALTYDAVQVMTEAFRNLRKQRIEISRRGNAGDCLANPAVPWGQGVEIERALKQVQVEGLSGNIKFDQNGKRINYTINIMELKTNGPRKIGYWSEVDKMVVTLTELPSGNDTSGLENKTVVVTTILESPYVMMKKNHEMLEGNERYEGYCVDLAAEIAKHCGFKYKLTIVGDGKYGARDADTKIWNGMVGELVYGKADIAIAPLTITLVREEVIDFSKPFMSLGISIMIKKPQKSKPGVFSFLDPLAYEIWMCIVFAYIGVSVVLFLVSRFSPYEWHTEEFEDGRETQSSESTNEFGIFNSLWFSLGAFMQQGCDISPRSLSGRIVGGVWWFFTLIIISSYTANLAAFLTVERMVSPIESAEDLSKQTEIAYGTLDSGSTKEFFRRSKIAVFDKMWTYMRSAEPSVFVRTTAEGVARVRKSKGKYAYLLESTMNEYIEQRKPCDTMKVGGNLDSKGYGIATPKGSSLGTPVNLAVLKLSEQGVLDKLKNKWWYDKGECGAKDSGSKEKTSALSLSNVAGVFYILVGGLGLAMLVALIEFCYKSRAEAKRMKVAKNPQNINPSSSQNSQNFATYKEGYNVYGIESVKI
Series [23] deals with Homomeric hGluK1 kainate receptors. The experiment in a line: Ca2+ flux assay or whole-cell patch clamp, GluK1. The class given is cell-based, human. As to conditions: Ca2+ flux assay or whole-cell patch clamp (data not shown). Summed up: as §2
Series [24] relates to male Lister Hooded rats. The experiment in a line: Maximal electroshock threshold. (In general: In the maximal electroshock model the usual endpoint is tonic extension of the hind limbs.)
Series [25] can be described thus: Maximal electroshock threshold. The conditions noted are these: male, Lister Hooded, rat, brain, oral, 30 mg/kg.
The test system of series [26] is rats. Put plainly: 6-week GLP Safety and Toxicity study of UoS12258, rat. The class given is in vivo.
For series [27], the system named is rats. The conditions noted are these: p.o.; ref Ward et al., 2017; cited from earlier work.
The subject of series [28] is Male Wistar rats. The conditions noted are these: p.o.; ref Ward et al., 2017; cited from earlier work.
Series [29] relates to male Lister Hooded rats. The conditions noted are these: ref Ward et al., 2017, cited from earlier work.
The test system of series [30] is native neuronal AMPARs in rat cultured hippocampal neurons. As to conditions: rat primary hippocampal neurons; ref Ward et al., 2017; cited from earlier work.
Series [31] concerns cynomolgus monkeys. The experiment in a line: 6-week GLP Safety and Toxicity study of UoS12258, cynomolgus monkey. The series is classed as in vivo. As to conditions: 6-week GLP.
Assay in series [32]: as above
As to conditions: cynomolgus monkey, in vivo, po. The class given is in vivo.

The mark [33] stands for this setting: relative to positive control LY404187.

pEC50: −log10 of the molar value. “And” between values parts separate entries of the source, which are not always exact repeats. Equal entries are not always repeated. Where two headings read alike, the source gives them in different places. Where only a bound is given, the exact number is not on record here.

hGluA2i AMPAR, sequence (P42262 25-883 isoform P42262-2 limits assumed): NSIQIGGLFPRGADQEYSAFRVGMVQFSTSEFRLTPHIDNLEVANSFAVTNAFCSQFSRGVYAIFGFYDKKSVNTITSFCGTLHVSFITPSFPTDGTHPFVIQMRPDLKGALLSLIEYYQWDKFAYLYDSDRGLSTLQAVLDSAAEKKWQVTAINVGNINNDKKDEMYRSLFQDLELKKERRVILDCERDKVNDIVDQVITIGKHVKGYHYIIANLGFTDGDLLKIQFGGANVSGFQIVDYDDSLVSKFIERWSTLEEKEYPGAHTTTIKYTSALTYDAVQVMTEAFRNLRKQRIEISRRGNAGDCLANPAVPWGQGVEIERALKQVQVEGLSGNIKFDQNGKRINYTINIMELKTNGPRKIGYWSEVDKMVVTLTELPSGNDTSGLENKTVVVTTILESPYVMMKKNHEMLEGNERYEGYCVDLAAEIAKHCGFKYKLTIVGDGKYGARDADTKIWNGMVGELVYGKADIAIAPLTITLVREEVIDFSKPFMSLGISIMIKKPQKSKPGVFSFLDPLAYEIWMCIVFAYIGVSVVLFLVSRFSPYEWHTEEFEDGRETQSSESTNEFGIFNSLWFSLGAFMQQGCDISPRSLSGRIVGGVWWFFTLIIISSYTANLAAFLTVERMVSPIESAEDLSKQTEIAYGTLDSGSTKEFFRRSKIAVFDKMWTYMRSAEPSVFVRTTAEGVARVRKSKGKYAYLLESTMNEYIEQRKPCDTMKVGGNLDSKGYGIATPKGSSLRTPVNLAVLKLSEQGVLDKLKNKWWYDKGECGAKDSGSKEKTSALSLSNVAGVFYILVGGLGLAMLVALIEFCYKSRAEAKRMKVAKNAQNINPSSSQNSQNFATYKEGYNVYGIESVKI
hGluA3i AMPAR, sequence (P42263 29-894 isoform P42263-2 limits assumed): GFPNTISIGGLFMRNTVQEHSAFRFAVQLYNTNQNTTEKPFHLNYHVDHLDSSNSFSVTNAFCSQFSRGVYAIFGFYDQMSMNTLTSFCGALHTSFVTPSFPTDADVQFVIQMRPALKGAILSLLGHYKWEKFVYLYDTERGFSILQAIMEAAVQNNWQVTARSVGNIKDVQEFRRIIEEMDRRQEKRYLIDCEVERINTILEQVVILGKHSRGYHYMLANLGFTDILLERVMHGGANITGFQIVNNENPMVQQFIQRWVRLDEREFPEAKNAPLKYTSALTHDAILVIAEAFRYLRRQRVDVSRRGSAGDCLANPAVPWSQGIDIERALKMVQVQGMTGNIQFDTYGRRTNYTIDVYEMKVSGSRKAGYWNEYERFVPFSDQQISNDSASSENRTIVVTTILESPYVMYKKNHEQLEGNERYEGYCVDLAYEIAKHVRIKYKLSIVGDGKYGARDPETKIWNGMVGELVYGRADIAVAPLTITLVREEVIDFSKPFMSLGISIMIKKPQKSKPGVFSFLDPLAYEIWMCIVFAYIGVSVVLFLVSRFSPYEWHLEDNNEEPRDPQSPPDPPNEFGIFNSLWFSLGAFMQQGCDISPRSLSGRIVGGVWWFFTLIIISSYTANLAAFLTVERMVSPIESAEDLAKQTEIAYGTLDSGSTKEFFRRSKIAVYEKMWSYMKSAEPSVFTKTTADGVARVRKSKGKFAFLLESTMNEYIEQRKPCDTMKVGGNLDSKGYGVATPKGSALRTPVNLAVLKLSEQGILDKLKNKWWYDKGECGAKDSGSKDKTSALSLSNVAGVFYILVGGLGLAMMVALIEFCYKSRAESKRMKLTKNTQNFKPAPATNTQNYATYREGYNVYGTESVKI
hGluA2 AMPARs, sequence (P42262 25-883 isoform P42262-2 limits assumed): as the sequence (P42262 25-883 isoform P42262-2 limits assumed) above
hGluA4i AMPAR, sequence (P48058 21-902): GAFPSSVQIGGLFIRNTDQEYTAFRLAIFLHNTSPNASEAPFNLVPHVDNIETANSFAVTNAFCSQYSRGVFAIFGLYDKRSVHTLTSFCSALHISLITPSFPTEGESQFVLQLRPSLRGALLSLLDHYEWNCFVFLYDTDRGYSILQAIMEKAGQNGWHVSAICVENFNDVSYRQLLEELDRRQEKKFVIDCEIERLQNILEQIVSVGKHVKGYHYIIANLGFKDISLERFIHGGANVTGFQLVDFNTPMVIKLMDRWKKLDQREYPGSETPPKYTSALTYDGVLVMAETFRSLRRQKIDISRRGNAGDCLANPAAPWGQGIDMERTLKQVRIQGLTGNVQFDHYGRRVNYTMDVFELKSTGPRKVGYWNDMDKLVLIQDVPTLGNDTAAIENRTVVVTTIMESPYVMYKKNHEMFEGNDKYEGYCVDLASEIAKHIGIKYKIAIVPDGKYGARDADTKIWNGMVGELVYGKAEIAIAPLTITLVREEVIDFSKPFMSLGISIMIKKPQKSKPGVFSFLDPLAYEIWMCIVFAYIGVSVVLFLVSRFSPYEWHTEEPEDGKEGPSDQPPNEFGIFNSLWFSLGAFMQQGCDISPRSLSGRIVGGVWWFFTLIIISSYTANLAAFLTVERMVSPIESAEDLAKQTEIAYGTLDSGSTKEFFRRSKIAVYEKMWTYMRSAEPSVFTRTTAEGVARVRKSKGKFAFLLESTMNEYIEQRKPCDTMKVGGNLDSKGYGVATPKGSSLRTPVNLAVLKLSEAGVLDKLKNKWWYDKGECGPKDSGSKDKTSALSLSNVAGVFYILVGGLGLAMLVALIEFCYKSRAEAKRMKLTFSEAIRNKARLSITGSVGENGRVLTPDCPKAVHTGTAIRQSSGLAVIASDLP
Homomeric human GluA1 flip isoform (hGluA1i), sequence (P42261 19-906 isoform P42261-2 limits assumed): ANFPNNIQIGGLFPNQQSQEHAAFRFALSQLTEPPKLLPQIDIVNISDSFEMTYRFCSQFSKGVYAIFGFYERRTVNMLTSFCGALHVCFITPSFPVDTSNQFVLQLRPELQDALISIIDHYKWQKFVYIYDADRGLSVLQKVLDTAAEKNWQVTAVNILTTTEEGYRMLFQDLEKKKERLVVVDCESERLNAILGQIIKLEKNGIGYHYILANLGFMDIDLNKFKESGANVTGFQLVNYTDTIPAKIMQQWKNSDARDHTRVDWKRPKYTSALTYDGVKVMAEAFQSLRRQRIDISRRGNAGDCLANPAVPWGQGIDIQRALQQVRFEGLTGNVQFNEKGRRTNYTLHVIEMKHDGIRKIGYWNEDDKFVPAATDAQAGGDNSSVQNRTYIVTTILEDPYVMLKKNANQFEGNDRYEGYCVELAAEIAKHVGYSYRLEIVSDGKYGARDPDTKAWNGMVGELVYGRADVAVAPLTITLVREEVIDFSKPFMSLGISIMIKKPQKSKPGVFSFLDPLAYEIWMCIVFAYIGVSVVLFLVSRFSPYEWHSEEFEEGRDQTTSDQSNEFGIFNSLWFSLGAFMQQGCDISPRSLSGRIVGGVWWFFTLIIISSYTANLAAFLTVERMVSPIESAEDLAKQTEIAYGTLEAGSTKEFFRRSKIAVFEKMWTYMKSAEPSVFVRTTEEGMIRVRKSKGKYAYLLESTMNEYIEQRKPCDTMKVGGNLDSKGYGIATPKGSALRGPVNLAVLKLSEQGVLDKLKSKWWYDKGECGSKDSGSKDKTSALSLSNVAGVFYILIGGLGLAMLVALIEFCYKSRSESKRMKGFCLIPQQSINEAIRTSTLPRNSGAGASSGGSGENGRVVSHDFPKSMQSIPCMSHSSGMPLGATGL

Take `O=C(c1ccc(-n2nc(C(F)(F)F)c3c2CCCC3)cc1)N1CCCC1` [MDI-222, 1-[4-(1-pyrrolidinylcarbonyl)phenyl]-3-(trifluoromethyl)-4,5,6,7-tetrahydro-1H-indazole]: in series [1], the “pregnane X receptor” value is given as “activation”. Also, the “MED, reversal of scopolamine-induced deficit” value in [2] (p.o.) is 10 mg/kg. Moreover, the “systemic exposure on Day 28 relative to Day 1, fold lower” value in series [3] (4-week study) is at most 9 fold; in series [16] (4-week study) it was “up to 6 fold”. Besides, the convulsions entry in series [3] (highest dose 1,000 mg/kg, 4-week GLP) is “no convulsions observed”; in series [16] (highest dose 800 mg/kg, 4-week GLP), “no convulsions observed”. In addition, the “dentate gyrus population spike amplitude” value in series [4] was 139 % of baseline. The compound also yielded a concentration at 20 min in series [5] of 11600 ng/g. Besides, the “effect on glutamate-induced currents” value in series [6], in [11] and in [23] was “no effects” in each case. Besides, the “potentiation of glutamate-evoked charge transfer (area under the curve)” value in [7] (100 nM) came to 121 ± 7%; in series [7] (10 μM), 702 ± 40%. Further, the “minimal effective dose (D2 index), acute” value in [8] (acute single-dose) stood at 0.3 mg/kg. Also, the “minimal effective dose, sub-chronic” value in [8] (sub-chronic (7-day) dosing) worked out at 0.1 mg/kg. In addition, the concentration at 30 min amounted to 7 ng/mL in series [9] (mean blood level) and 9 ng/g in series [9] (mean brain level). The pEC50 in [10] is 5.30; in series [13], 4.50; in [14] it was 5.10; in [22], 5.40. In addition, the Max. % response was 123 ± 7% and 123 ± 7 (9) % in [10] (setting [33]); 30 ± 2 (4) % in series [12]; 53 ± 3 (3) % in series [13] (setting [33]); 76 ± 1 (4) % in [14] (setting [33]); 76 ± 8 (4) % in [22] (setting [33]). The “Charge transfer, normalised to AMPA alone” value in series [15] (1 nM) stood at 1.14 ± 0.05; in series [15] (10 nM), 1.37 ± 0.09; in [15] (100 nM) it was 1.33 ± 0.12; in series [15] (1 μM), 1.28 ± 0.14; in series [15] (10 μM) it was 1.62 ± 0.15. Moreover, the “Deactivation, normalised to AMPA alone” value was 1.06 ± 0.04 in series [15] (1 nM); 1.19 ± 0.15 in [15] (10 nM); 1.29 ± 0.17 in [15] (100 nM); 1.33 ± 0.17 in series [15] (1 μM); 2.79 ± 0.43 in series [15] (10 μM). Also, the “Desensitisation, normalised to AMPA alone” value in series [15] (1 nM) stood at 0.77 ± 0.10; in series [15] (10 nM) it was 0.81 ± 0.05; in series [15] (100 nM), 0.76 ± 0.03; in series [15] (1 μM), 0.72 ± 0.04; in series [15] (10 μM) it was 0.25 ± 0.08. For the same compound, the “increase in charge transfer (maximal potentiation)” value in [15] (10 μM) is recorded as 62%. The “minimum effective concentration, charge transfer” value in series [15] (AMPA 30 μM) turned out to be 1 nM. For the same compound, the “minimum effective concentration, desensitisation” value in series [15] (AMPA 30 μM) was determined as 10 nM. The “inward current when applied in the absence of AMPA” value in series [15] (no agonist) is given as “did not invoke an inward current”. For the same compound, the figures for the Cmax in series [17] and in series [19] were 13 to 17000 ng/mL and around 15000 ng/mL, respectively. For the same compound, the convulsions / tolerability result in [18] and in series [21] was “did not produce convulsions” each time. Further, the solubility result in series [20] is reported as “poor solubility”. In addition, the brain drug concentration entry in series [24] (30 mg/kg p.o.) is “approximately 4.7 μg/g”. The “CC50 lower than vehicle-treated rats” value in series [24] (3, 10 and 30 mg/kg p.o.) was 10-15%. Moreover, the “effect on seizure threshold” value in series [24] (up to 30 mg/kg p.o.) is on record as “did not significantly affect the seizure threshold”. Moreover, in [25], the concentration at 0.5 h was around 4700 ng/g.
On to `CN1[C@@H]2C[C@@H](OC(=O)[C@H](CO)c3ccccc3)C[C@H]1[C@@H]1O[C@@H]12` [scopolamine, reference compound], for which the step-through latency in series [2] (scopolamine 1 mg/kg i.p., vehicle 457 ± 83 s) is 157 ± 46 s.
Take `CC(C)S(=O)(=O)N[C@H]1Cc2ccc(-c3ccc(F)nc3)cc2C1` [UoS12258, N-[(2S)-5-(6-fluoro-3-pyridinyl)-2,3-dihydro-1H-inden-2-yl]-2-propanesulfonamide]: the “dose at which convulsions were observed” value in [26] is on record as 10 mg/kg. Also, in series [27], the “MED, NOR following sub-chronic dosing” value is given as 0.01 mg/kg and the “MED, acute-dosing NOR” value is given as 0.3 mg/kg. For the same compound, the “MED, reversal of scopolamine-induced deficit” value in series [28] is given as 3 mg/kg. In series [29] (100 mg/kg p.o.), the brain exposure entry is listed as “around 5.0 μg/g” and the “proconvulsant effect in MEST” value was “comparable to that of the positive control picrotoxin”. In addition, the “proconvulsant dose in MEST” value in [29] (p.o.) is listed as 10 mg/kg. In addition, in series [30], the “maximal potentiation in the charge transfer” value was 310%. Also, in [31], the “dose at which convulsions were observed” value was 4 mg/kg. Further, the NOAEL at 6 weeks in series [32] was found to be 2.5 mg/kg.

One may read the pEC50 as −log10 of the EC50, conventionally taken in molar units. Broadly, the Cmax is the peak of the concentration-time curve. A word on the NOAEL: it is the highest tested level that showed no adverse finding.
